The record followed here is ChEMBL document CHEMBL2401654, “Synthesis, characterization, and biological assessment of the four stereoisomers of the H(3) receptor antagonist 5-fluoro-2-methyl-N-[2-methyl-4-(2-methyl[1,3']bipyrrolidinyl-1'-yl)phenyl]benzamide” (Bioorg Med Chem Lett, 2013).

Usually IC50 stands for the concentration that inhibits the measured activity by half. Read a low IC50 as greater potency. What is called inhibition is the percentage by which the read-out fell short of the control. A low value points to little suppression. One may read the Ki as a measure of affinity in units of concentration, obtained from inhibition or displacement.

SMILES strings stand for the structures. Some results are limits rather than exact numbers.

The nature of data set [1]: Genotoxicity in micronucleus (unknown origin).
The target of the next data set is T1, Cytochrome P450 1A2 (Homo sapiens, UniProt P05177).
T1 sequence (P05177 whole entry): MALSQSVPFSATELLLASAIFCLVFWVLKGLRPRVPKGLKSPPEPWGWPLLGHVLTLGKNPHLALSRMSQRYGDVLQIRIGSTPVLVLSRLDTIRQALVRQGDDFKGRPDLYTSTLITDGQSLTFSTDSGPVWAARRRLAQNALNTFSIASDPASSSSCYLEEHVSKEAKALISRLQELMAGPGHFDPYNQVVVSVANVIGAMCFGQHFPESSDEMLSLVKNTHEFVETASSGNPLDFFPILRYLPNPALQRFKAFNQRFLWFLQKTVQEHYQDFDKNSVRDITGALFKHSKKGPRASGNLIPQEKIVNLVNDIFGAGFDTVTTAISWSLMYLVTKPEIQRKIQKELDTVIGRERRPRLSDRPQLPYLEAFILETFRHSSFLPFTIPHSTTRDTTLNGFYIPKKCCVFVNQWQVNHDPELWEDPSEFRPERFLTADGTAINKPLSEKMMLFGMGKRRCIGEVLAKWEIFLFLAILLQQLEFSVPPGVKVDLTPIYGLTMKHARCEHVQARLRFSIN
As to the kind of experiment: Inhibition of CYP1A2 (unknown origin). The data set is classed as ADME.

A further data set deals with T2, Cytochrome P450 2B6 (Homo sapiens, UniProt P20813).
T2 sequence (P20813 whole entry): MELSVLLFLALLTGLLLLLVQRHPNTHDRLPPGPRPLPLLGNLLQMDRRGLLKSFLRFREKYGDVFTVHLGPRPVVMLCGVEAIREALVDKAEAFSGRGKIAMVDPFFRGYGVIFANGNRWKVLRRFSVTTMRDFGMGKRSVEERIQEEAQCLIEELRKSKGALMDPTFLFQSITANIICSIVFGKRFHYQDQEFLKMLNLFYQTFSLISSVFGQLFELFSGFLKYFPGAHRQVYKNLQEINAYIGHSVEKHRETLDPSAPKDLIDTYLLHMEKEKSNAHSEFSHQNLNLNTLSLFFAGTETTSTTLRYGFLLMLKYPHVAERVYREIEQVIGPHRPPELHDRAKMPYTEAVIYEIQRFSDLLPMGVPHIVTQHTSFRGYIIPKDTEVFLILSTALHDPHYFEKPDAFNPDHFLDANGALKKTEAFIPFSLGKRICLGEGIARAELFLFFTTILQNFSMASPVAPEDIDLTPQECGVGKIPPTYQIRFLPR
Put plainly: Inhibition of CYP2B6 (unknown origin). The format is ADME.

In data set [2] the target is T3, hERG (KCNH2) (Homo sapiens, UniProt Q12809). As to the kind of experiment: Inhibition of human ERG transfected in CHO cells at 1 uM by patch clamp assay relative to control. The format is cell-based. Conditions: CHO cells transfected with human ERG; call rule not given here. Put shortly: (§1)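 Whole-cell patch clamp on CHO cells stably transfected with the human ERG gene.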
T3 sequence (Q12809 whole entry): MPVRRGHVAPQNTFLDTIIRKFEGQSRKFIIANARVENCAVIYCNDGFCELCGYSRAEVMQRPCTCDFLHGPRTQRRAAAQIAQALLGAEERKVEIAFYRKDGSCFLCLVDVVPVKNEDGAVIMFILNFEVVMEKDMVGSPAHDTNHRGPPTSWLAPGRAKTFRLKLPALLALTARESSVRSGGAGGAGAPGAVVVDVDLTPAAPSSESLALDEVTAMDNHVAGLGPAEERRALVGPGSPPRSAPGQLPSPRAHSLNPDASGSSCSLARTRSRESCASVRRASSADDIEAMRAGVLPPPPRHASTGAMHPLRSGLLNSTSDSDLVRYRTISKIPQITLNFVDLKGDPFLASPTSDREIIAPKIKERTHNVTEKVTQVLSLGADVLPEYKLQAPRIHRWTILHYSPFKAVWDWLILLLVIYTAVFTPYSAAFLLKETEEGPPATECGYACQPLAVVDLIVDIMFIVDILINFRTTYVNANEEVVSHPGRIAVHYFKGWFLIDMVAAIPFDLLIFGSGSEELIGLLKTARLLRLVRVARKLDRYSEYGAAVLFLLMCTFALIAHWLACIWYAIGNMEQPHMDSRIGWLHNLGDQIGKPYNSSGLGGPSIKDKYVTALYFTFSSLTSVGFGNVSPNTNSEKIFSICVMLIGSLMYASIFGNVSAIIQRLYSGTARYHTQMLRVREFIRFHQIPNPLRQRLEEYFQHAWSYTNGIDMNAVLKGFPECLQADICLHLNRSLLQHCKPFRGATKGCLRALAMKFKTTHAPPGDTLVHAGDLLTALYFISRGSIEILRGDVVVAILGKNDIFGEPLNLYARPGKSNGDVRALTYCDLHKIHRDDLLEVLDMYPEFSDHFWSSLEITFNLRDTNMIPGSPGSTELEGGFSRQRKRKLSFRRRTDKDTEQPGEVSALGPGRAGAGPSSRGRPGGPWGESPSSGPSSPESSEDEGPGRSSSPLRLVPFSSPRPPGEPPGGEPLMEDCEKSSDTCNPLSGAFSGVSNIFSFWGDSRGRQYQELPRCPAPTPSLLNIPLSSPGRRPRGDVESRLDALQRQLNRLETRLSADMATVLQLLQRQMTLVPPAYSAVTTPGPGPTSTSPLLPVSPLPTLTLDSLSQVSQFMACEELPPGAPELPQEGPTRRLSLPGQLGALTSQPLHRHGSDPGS
(Patch clamp records ionic current or voltage across a cell membrane.)

The target of data set [3] is Histamine H3 receptor (Rattus norvegicus, UniProt Q9QYN8). As to the kind of experiment: Displacement of [3H]N-alpha-methylhistamine from recombinant rat histamine H3 receptor transfected in CHO cell membranes after 1 hr by scintillation counting analysis. The arrangement: species or system Membrane. Put shortly: (§2)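 Radioligand displacement of [3H]N-α-methylhistamine using membranes from CHO cells stably transfected with recombinant human or rat H3 receptor. Ki is presented as a range of multiple experiments (n ≥ 3).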
Chain of Histamine H3 receptor (Rattus norvegicus, UniProt Q9QYN8) (Q9QYN8 whole entry): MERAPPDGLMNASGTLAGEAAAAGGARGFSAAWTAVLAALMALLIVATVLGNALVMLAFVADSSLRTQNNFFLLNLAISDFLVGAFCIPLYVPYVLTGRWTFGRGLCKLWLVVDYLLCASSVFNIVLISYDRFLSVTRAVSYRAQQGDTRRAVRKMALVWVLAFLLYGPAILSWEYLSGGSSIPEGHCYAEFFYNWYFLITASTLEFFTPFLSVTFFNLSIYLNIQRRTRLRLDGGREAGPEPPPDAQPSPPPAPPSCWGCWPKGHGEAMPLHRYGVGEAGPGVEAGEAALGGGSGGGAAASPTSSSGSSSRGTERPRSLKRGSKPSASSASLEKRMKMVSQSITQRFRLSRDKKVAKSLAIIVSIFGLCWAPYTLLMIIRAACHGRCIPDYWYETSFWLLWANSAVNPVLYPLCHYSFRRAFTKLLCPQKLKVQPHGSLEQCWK

Data set [4] can be described thus: Drug metabolism in rat liver microsomes at 5 uM after 20 mins. The format is ADME, Microsome. Conditions: read-out: Drug metabolism. Put shortly: (§3)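 Substrate at 5 µM incubated at 37 °C for 20 min with in-house liver microsome preparations (human, mouse or rat). Reported as the percentage of parent compound metabolized.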
(In general: Liver microsomes are a subcellular fraction often used to study metabolism.)

In a further data set the target is Cytochrome P450 2D6 (Homo sapiens, UniProt P10635). As to the kind of experiment: Inhibition of CYP2D6 (unknown origin). The format is ADME.
Chain of Cytochrome P450 2D6 (P10635 whole entry): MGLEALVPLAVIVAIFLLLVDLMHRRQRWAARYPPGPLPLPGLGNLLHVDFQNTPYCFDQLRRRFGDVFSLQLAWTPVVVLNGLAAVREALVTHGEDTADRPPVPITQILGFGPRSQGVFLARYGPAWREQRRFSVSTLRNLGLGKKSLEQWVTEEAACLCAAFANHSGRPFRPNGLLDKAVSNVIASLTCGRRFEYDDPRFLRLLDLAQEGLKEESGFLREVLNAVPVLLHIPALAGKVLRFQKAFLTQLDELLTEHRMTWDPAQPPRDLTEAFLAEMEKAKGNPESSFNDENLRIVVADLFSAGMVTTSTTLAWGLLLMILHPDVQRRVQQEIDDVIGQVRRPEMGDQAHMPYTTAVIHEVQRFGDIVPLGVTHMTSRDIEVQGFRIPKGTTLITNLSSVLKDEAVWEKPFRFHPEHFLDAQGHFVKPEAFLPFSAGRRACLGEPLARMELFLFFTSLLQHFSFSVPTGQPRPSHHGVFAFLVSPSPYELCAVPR
In a further data set the target is Cytochrome P450 2C9 (Homo sapiens, UniProt P11712). As to the kind of experiment: Inhibition of CYP2C9 (unknown origin). The format is ADME.
Chain of Cytochrome P450 2C9 (P11712 whole entry): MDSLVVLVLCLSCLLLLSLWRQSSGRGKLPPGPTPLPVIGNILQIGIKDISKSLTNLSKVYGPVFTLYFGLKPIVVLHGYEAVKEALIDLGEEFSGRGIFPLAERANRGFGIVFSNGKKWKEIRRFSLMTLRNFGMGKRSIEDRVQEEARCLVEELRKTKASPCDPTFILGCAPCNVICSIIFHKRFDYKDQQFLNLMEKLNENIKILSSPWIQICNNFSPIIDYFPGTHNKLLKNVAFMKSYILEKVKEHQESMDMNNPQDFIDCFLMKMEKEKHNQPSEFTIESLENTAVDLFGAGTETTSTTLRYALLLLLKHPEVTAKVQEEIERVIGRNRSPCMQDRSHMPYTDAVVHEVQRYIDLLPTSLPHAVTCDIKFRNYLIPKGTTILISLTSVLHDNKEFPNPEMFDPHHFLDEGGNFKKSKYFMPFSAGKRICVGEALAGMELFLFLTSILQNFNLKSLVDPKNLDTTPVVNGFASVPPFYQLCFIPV
The next data set concerns the target Cytochrome P450 3A4 (Homo sapiens, UniProt P08684). As to the kind of experiment: Inhibition of CYP3A4 (unknown origin). The format is ADME.
A further data set concerns Salmonella typhimurium. As to the kind of experiment: Mutagenic activity in Salmonella typhimurium by Ames test. The format is toxicity, organism-based. Conditions: salmonella enterica subsp. enterica serovar typhimurium.
A short description of data set [5]: Drug metabolism in mouse liver microsomes at 5 uM after 20 mins. To be noted: read-out: Drug metabolism. The format is ADME, Microsome. Put shortly: as §3
Data set [6] in a line: Drug metabolism in human liver microsomes at 5 uM after 20 mins. The format is ADME, Microsome. To be noted: read-out: Drug metabolism. Put shortly: as §3
In data set [7] the target is T3, hERG (KCNH2). Put plainly: Inhibition of human ERG transfected in CHO cells at 10 uM by patch clamp assay relative to control. Conditions: CHO cells transfected with human ERG. The format is cell-based. Summed up: as §1
For the next data set, the target named is Cytochrome P450 2C19 (Homo sapiens, UniProt P33261). Put plainly: Inhibition of CYP2C19 (unknown origin). The data set is classed as ADME.
Chain of Cytochrome P450 2C19 (P33261 whole entry): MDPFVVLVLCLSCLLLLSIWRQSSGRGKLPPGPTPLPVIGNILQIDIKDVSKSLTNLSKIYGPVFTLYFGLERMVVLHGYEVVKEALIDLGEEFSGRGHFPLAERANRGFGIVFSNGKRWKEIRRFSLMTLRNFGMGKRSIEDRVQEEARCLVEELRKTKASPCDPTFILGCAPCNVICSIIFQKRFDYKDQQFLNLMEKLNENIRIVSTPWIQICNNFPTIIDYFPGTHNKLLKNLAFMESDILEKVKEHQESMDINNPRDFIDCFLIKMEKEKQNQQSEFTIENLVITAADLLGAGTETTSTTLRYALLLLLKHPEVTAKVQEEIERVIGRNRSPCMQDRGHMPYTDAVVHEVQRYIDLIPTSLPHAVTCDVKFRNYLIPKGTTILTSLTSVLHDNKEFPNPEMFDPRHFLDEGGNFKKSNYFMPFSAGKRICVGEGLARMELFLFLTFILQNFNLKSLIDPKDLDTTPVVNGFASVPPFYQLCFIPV
In data set [8] the target is Histamine H3 receptor (Homo sapiens, UniProt Q9Y5N1). Put plainly: Displacement of [3H]N-alpha-methylhistamine from recombinant human histamine H3 receptor transfected in CHO cell membranes after 1 hr by scintillation counting analysis. Summed up:
as §2
In general terms: In a radioligand displacement assay an active substance lowers the binding of a labelled ligand.

Chain of Histamine H3 receptor (Homo sapiens, UniProt Q9Y5N1) (Q9Y5N1 whole entry): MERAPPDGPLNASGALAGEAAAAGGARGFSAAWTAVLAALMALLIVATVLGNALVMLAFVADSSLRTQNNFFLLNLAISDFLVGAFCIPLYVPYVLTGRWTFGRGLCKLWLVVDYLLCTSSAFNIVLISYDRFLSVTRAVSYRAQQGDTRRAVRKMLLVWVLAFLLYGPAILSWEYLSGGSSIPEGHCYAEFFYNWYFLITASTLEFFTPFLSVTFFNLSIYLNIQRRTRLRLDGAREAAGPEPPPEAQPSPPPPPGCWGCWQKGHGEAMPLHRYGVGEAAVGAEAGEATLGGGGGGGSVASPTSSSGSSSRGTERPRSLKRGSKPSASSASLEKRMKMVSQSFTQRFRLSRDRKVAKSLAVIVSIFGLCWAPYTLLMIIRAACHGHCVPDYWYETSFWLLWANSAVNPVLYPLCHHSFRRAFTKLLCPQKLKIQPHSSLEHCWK
Chain of Cytochrome P450 3A4 (P08684 whole entry): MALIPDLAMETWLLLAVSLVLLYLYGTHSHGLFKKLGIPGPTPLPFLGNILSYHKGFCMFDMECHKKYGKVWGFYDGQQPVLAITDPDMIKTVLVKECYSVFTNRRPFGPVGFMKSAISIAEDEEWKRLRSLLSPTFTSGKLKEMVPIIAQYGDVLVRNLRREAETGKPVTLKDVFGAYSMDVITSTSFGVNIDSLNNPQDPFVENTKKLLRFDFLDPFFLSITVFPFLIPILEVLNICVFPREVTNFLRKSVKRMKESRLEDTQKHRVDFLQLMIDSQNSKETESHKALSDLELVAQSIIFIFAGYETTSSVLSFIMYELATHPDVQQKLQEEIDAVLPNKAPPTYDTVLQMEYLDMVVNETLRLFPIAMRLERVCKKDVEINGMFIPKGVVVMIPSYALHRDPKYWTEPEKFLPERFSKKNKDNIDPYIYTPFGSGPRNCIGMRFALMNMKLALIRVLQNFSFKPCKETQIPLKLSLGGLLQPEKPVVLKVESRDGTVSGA

Regarding `Cc1cc(N2CC[C@@H](N3CCC[C@H]3C)C2)ccc1NC(=O)c1cc(F)ccc1C`, the Activity entry (in data set [1]; in the data set on Salmonella typhimurium) was “Non-toxic” in each case. Moreover, the IC50 on Cytochrome P450 1A2, at Cytochrome P450 2B6, at Cytochrome P450 2D6, on Cytochrome P450 2C9, on Cytochrome P450 3A4 and on Cytochrome P450 2C19 was > 30 µM in each case. Besides, the inhibition at 1 µM against hERG (KCNH2) [2] was 33.7%. Further, the inhibition constant Ki at Histamine H3 receptor [3] stood at 0.0737 µM; at Histamine H3 receptor [8], 0.3 µM. The results for the metabolised at 20 min, 5 µM in data set [4], in data set [5] and in data set [6] were 27%, 17% and 8%, respectively. On hERG (KCNH2) [7], this compound showed an inhibition at 10 µM of 77.5%.
In the case of `Cc1cc(N2CC[C@H](N3CCC[C@H]3C)C2)ccc1NC(=O)c1cc(F)ccc1C`, the Activity result (in data set [1]; in the data set on Salmonella typhimurium) was “Non-toxic” throughout. Also, the half-maximal inhibitory concentration (IC50) against Cytochrome P450 1A2, on Cytochrome P450 2B6, on Cytochrome P450 2D6, against Cytochrome P450 2C9, against Cytochrome P450 3A4 and against Cytochrome P450 2C19 was > 30 µM throughout. Further, the inhibition at 1 µM on hERG (KCNH2) [2] came to 43%. Moreover, the values for the inhibition constant Ki on Histamine H3 receptor [3] and on Histamine H3 receptor [8] were 0.093 µM and 0.82 µM, respectively. For the same compound, the metabolised at 20 min, 5 µM in data set [4] was 60%; in data set [5], 29%; in data set [6], 7%. Besides, the inhibition at 10 µM at hERG (KCNH2) [7] worked out at 84.3%.
